Data published in the RNAGym collection of RNA variant scans (doi:10.1126/science.aae0568).
Variants at the floor of the assay were thinned out.

B1: tRNA (parent)
chain: GUUCCGUUGGCGUAAUGGUAACGCGUCUCCCUCCUAAGGAGAAGACUGCGGGUUCGAGUCCCGUACGGAACG

Variants of: B1
Assay: yeast fitness relative to wild type (ratio to wild type); higher = fitter; tRNA-Arg(CCU), competitive growth, 37 C, YPD
Summary of the method: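 Changes in genotype frequencies gave Darwinian fitness relative to wild type. Frequencies were read by 100-nucleotide paired-end sequencing of gene amplicons before and after pooled Saccharomyces cerevisiae strains, carrying tRNA-Arg(CCU) gene variants at the native locus, were competed in YPD at 37°C for 24 hours in six replicates. A genotype was kept only with ≥ 100 starting reads, and estimates < 0.5 were set to 0.5.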

With GUUCCGUUGGCGUAAUGGGAACGCGUCUCCCUCCUAAGGAGAAGACUGCGGGUUGGAGUCCCGUAUGGAACG [U19G C55G C66U] as the variant, how does the yeast fitness read?
The yeast fitness was 0.536.

For GUUCCGUUGGCGUAAUGGGAACGCGUCUCCCUCCUAAGGAGAAGACUGCGGGUUCGAGUUGCGUACAGAACG [U19G C60U C61G G67A], which yeast fitness is on record?
Its yeast fitness is no more than 0.5.

With GUUCCGUUGGCGUAAUGGGAACGCGUCUACCUCCUAAGGAGAAGACUGCGGGUUCGAGUCCCGUACGGUACG [U19G C29A A69U] as the variant, how does the yeast fitness read?
Its yeast fitness is no more than 0.5.

With GUUCCGUUGGCGUAAUGGGAAUGCGUCUCCUUCCUAAGGUGAAGACUGCGGGUUCGAGUCCCGUACAGAACG [U19G C22U C31U A40U G67A] as the variant, how does the yeast fitness read?
Its yeast fitness is 0.637.

With GUUCCGUUGGCGUAAUGGGAAUGCGUCUCCCUCCUAGGGAGAAGACUGCGGGUUCGAGUCCCGUAUGGUACG [U19G C22U A37G C66U A69U] as the variant, how does the yeast fitness read?
The yeast fitness was 0.61.

With GUUCCGUUGGCGUAAUGGGAACGCGUCUCCCUGCUACGGAGAAGACUGGGGGUUCGAGUCCCGUACGGAACG [U19G C33G A37C C49G] as the variant, how does the yeast fitness read?
The yeast fitness was no more than 0.5.

With GUUCCGUUGGCGUAAUGGGAACGCGUCUUCCUCCUAAGGAGAAGACUGCGGGUUCGAGUCCCGUACGGAACG [U19G C29U] as the variant, how does the yeast fitness read?
The yeast fitness was 0.795.

Which yeast fitness does the source give for GUUCCGUUGGCGUAAUGGGAACGCGUCUCCCUCCUAAGGAGAAGACUGCGGGUUCGAGUCCCGUACGGCACG [U19G A69C] here?
Its yeast fitness is 0.856.

For GUUCCGUUGGCGUAAUGGGAACGCGUCUCCCUCCUAAGGAGAAGACUGCGGGUUCGAGUCCCGUACGGUACG [U19G A69U], which yeast fitness is on record?
The yeast fitness was 0.892.

For GUUCCGUUGGCGUAAUGGGAACGCGUCUCUCUCCUAAGGAGAAGACUGCGGGUUUGGGUCCCGUACGGAACG [U19G C30U C55U A57G], which yeast fitness is on record?
The yeast fitness was no more than 0.5.

Which yeast fitness does the source give for GUUCCGUUGGCGUAAUGGGAACGCGUCUACCUCCUAAGGAGAAGUCUGCGGGUUCGAGUCCCGUACGGAACG [U19G C29A A45U] here?
The yeast fitness was no more than 0.5.

For GUUCCGUUGGCGUAAUGGGAACGCGUCUCCCUCCUAAGGAGAAGACUGCGGGUUCGAGUCUCGUACGGAACG [U19G C61U], which yeast fitness is on record?
The yeast fitness was 0.77.

Which yeast fitness does the source give for GUUCCGUUGGCGUAAUGGGAACGCGUCUCCCUGCUAAGGAGAAGACAGCGGGUUCGAGUCCCGUACGGAACG [U19G C33G U47A] here?
Its yeast fitness is 0.542.

Which yeast fitness does the source give for GUUCCGUUGGCGUAAUGGGAACGCGUCUCCCUCCUAAGGAGAAGACUGCGGGUUCGAGUCCCGUACGGAUCG [U19G A70U] here?
The yeast fitness was 1.02.

With GUUCCGUUGGCGUAAUGGGAACGCGUCUCCCUCCUAAGGAGAAGACUGCGGGUUCGAGUCCCGUACGGACCG [U19G A70C] as the variant, how does the yeast fitness read?
Its yeast fitness is 0.999.

Which yeast fitness does the source give for GUUCCGUUGGCGUAAUGGGAAUGCGUCUCCCUCCUAAGGAGAAGACUGUGGGUUCGAGUCCAGUACGGAACG [U19G C22U C49U C62A] here?
The yeast fitness was no more than 0.5.

Which yeast fitness does the source give for GUUCCGUUGGCGUAAUGGGAACGCGUCUCCCUCCUAAGGAGAAGACUGCGGGUUCGGGUCCCGUACGGAACG [U19G A57G] here?
The yeast fitness was 0.611.

With GUUCCGUUGGCGUAAUGGGAAGGCGUCUCCCUCUUAAGGAGAAGACUGCGGGUUCGAGUCGCGUACGGAACG [U19G C22G C34U C61G] as the variant, how does the yeast fitness read?
Its yeast fitness is no more than 0.5.

For GUUCCGUUGGCGUAAUGGGAACGCGUCUCCCUCCUAAGGAGAAGACUGAGGGUUCGAGUCCGGUAUGGAGCG [U19G C49A C62G C66U A70G], which yeast fitness is on record?
The yeast fitness was no more than 0.5.

For GUUCCGUUGGCGUAAUGGGAACGCGUUUCCCUCCUAAGGAGCAGACUGCGGGUUCGAGUCCCGUACGGAACG [U19G C27U A42C], which yeast fitness is on record?
Its yeast fitness is no more than 0.5.

With GUUCCGUUGGCGUAAUGGGAACGCGUCUCCCUCCUAAGGAGAAGACUGUGGGUUCGAGUCCAGUACGGAACG [U19G C49U C62A] as the variant, how does the yeast fitness read?
The yeast fitness was 0.598.

With GUUCCGUUGGCGUAAUGGGAACGCGUCUCCCUCCUAAGGAGAAGACUGUGGGUUCGAGUCCCGUACGGAACG [U19G C49U] as the variant, how does the yeast fitness read?
Its yeast fitness is 0.859.

For GUUCCGUUGGCGUAAUGGGAACGCGUCUCCUACCUAAGGAGAAGUCUGCGGGUUCGAGUCCCGUACGGAUCG [U19G C31U U32A A45U A70U], which yeast fitness is on record?
The yeast fitness was no more than 0.5.

Which yeast fitness does the source give for GUUCCGUUGGCGUAAUGGGAACGCGUCUCCCUCCUAAGGAGAAGAGUGCGGGUUCGCGUCCCGUACGGAACG [U19G C46G A57C] here?
Its yeast fitness is no more than 0.5.

Which yeast fitness does the source give for GUUCCGUUGGCGUAAUGGGAACGCGUCUCCCUCCUAAGGAGAAGACUGCGGGUUCGGGUCCCGUAUGGAACG [U19G A57G C66U] here?
Its yeast fitness is no more than 0.5.

Which yeast fitness does the source give for GUUCCGUUGGCGUAAUGGGAACGCGUCUCCCUCUUAAGGAGAAGACUGCGGGUUCGAGUCCCGUACGGAACG [U19G C34U] here?
Its yeast fitness is 0.687.

For GUUCCGUUGGCGUAAUGGGAACGCGUCUCCCUCGUAAGGAGAAGACUGCGGGUUCGAGUCCCGUACGGCACG [U19G C34G A69C], which yeast fitness is on record?
Its yeast fitness is 0.504.

With GUUCCGUUGGCGUAAUGGGAACGCGUCUCCCUCCUAAGGAGAAGACUGCGGGUUCGAGUCCUGUACGGAACG [U19G C62U] as the variant, how does the yeast fitness read?
Its yeast fitness is 0.857.

With GUUCCGUUGGCGUAAUGGGAACGCGUCUCCCUCCUAAGGAGAAGACUGCGGGUUCGAGUCCCGUGCGGAACG [U19G A65G] as the variant, how does the yeast fitness read?
The yeast fitness was 1.03.

With GUUCCGUUGGCGUAAUGGGAACGCGUGUCCCUCCUAAGGAGAAGACUGCGGGUUCGAGUCCCGUACGGAACG [U19G C27G] as the variant, how does the yeast fitness read?
Its yeast fitness is 0.776.

Which yeast fitness does the source give for GUUCCGUUGGCGUAAUGGGAACGCGUCUUCCUCCUAAGGAGAAGACUGCGGGUUCGAGUCCCGUACGGACCG [U19G C29U A70C] here?
The yeast fitness was no more than 0.5.

With GUUCCGUUGGCGUAAUGGGAACGAGUCUCCCUCCUAAGGCGAAGUCUGCGGGUUCGAGUCCCGUACGGAACG [U19G C24A A40C A45U] as the variant, how does the yeast fitness read?
The yeast fitness was no more than 0.5.

For GUUCCGUUGGCGUAAUGGGAACGCGUGUCCCUCCUAAGGAGAAGACUGCGGGUUCGAGUCCCGUCGGGAACG [U19G C27G A65C C66G], which yeast fitness is on record?
The yeast fitness was 0.907.

For GUUCCGUUGGCGUAAUGGGAACGGGUCCCCCUCCUAAGGAGAAGACUGCGGGUUCGAGUCCCGUACGGAACG [U19G C24G U28C], which yeast fitness is on record?
Its yeast fitness is 0.681.

For GUUCCGUUGGCGUAAUGGGAACGCGUCUCCCUCCUAAGGAGAUGACUGCGGGUUCGAGUCCCGUACGGAACG [U19G A43U], which yeast fitness is on record?
The yeast fitness was 1.04.

With GUUCCGUUGGCGUAAUGGGAACGAGUCUCUCUCCUAAGGAGAAGACUGCGGGUUCGAGUCCCGUACGGAACG [U19G C24A C30U] as the variant, how does the yeast fitness read?
Its yeast fitness is no more than 0.5.

For GUUCCGUUGGCGUAAUGGGAACGCGUCUCCCUCCUAAGGAGAAGACUGCGGGUUUGAGUCCCGUACGGAACG [U19G C55U], which yeast fitness is on record?
Its yeast fitness is 0.762.

With GUUCCGUUGGCGUAAUGGGAACGAGUCUCCCUCGUAAGGAGAAGACUGCGGGUUCGAGUCCCGUACGGAACG [U19G C24A C34G] as the variant, how does the yeast fitness read?
The yeast fitness was 0.75.
